The nature of data set [1]: Cell cycle arrest in mouse 3T3L1 cells assessed as number of cells at G0/G1 phase at 3 uM after 24 hrs by flow cytometry (reference value: 37.6%). In kind it is functional, cell-based. Conditions: 3T3-L1.
Data set [2] concerns 3T3-L1. As to the kind of experiment: Induction of apoptosis in mouse 3T3L1 cells assessed as early apoptotic cells at 1 uM after 24 hrs by annexin-V-FITC and PI staining based flow cytometry (reference value: 0.56%). Type of data set: functional. On the technique in general: In flow cytometry, cells or beads pass a laser one at a time.
The nature of data set [3]: Cell cycle arrest in mouse 3T3L1 cells assessed as number of cells at G2/M phase at 3 uM after 24 hrs by flow cytometry (reference value: 37.2%). In kind it is functional, cell-based. Conditions: 3T3-L1.
Data set [4] is described as follows: Downregulation of SCD-1 level in mouse 3T3L1 cells after 6 days by western blot analysis. In kind it is functional, cell-based. Conditions: 3T3-L1. A digest of the protocol:
(§1)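 3T3-L1 preadipocytes incubated in adipogenic cocktail with or without compound (0.3, 1.0, 3.0 µM) for the stated periods. Protein levels measured by Western blot (RIPA lysis, PVDF, BSA block, primary 16 h at 4 °C, HRP secondary), normalized to GAPDH/Tubulin and expressed relative to controls; n = 3.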
A general note: In western blotting, separated proteins are transferred to a membrane and probed.

Data set [5] is described as follows: Decrease in triglyceride level in mouse 3T3L1 cells at 1 uM measured during 6 to 9 days by oil red O staining based microscopic analysis. Type of data set: functional, cell-based. Conditions: 3T3-L1. A digest of the protocol: (§2)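 3T3-L1 cells given 1 µM compound during day 0-3, 0-6, 0-9, 3-6, 3-9 or 6-9 of differentiation. On Day 9, intracellular lipid measured by TG assay (Triton lysate, GPO-POD kit, per protein) and by Oil Red O staining with microscopy; n = 3.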

The test system of data set [6] is HeLa. Description: Drug uptake in human HeLa cells measured from 5 mins to 1 hr by fluorescence analysis. Type of data set: ADME, cell-based.
Data set [7] can be described thus: Decrease in triglyceride level in mouse 3T3L1 cells at 1 uM measured during 0 to 3 days by oil red O staining based microscopic analysis. In kind it is functional, cell-based. Conditions: 3T3-L1. A digest of the protocol: as §2
The nature of data set [8]: Downregulation of ACC level in mouse 3T3L1 cells after 6 days by western blot analysis. Conditions: 3T3-L1. Type of data set: functional, cell-based. A digest of the protocol: as §1
Data set [9] can be described thus: Cell cycle arrest in mouse 3T3L1 cells assessed as number of cells at G0/G1 phase at 0.3 uM after 24 hrs by flow cytometry (reference value: 37.6%). Type of data set: functional, cell-based. Conditions: 3T3-L1.
Data set [10] relates to 3T3-L1. As to the kind of experiment: Inhibition of cell differentiation in mouse 3T3L1 cells assessed as delayed time point of cell contact inhibition at 0.5 uM for 9 days. In kind it is functional. The method in brief:
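3T3-L1 preadipocytes were induced to differentiate (IBMX/dexamethasone/insulin for 3 days, then insulin) with compound added from day 0 at 0.5 or 5 µM; DMSO vehicle served as control. Cells were collected and counted every day to follow proliferation and to find when contact inhibition resumed.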

The test system of data set [11] is 3T3-L1. Description: Induction of apoptosis in mouse 3T3L1 cells assessed as viable cells at 1 uM after 24 hrs by annexin-V-FITC and PI staining based flow cytometry (reference value: 98.95%). Type of data set: functional. Conditions: 3T3-L1, 24 h, read-out: Activity.
A short description of data set [12]: Cell cycle arrest in mouse 3T3L1 cells assessed as number of cells at G0/G1 phase at 1 uM after 24 hrs by flow cytometry (reference value: 37.6%). In kind it is functional, cell-based. Conditions: 3T3-L1.
Data set [13] deals with T1, Serine/threonine-protein kinase STK11 (Mus musculus) (UniProt Q9WTK7).
T1 sequence (whole entry): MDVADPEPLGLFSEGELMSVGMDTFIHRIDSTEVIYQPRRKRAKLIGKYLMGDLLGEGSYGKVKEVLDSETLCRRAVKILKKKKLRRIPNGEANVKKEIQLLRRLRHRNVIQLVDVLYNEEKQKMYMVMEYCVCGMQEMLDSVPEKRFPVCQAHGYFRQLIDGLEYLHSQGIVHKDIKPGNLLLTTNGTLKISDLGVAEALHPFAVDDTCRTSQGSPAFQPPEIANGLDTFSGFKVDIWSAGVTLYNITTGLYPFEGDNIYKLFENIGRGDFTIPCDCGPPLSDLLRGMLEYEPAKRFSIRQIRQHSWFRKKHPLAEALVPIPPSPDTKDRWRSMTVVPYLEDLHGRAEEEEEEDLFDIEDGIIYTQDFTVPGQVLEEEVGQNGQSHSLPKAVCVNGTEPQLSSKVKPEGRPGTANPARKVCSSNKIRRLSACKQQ
As to the kind of experiment: Activation of LKB1-mediated AMPK in mouse 3T3L1 cells assessed as increase in phophorylated AMPK alpha at Thr 172 residue level at 3 uM by western blot analysis. In kind it is cell-based. Conditions: 3T3-L1, TDE = time-dependent effect. A digest of the protocol: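 3T3-L1 preadipocytes held in adipogenic cocktail with or without compound at 3 µM, time course (10 min, 2 h, 24 h) during differentiation. Lysis in RIPA with protease/phosphatase inhibitors, SDS-PAGE, PVDF, BSA block, primary antibody 16 h at 4 °C, HRP secondary. Bands normalized to GAPDH, with the 10 min DMSO group set as 100%; n = 3.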

Data set [14] can be described thus: Upregulation of LKB1 expression in mouse 3T3L1 cells at 3 uM after 10 mins by western blot analysis. In kind it is functional, cell-based. Conditions: 3T3-L1. The method in brief:
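During 3T3-L1 differentiation with adipogenic cocktail, cells were treated with 3 µM compound for 10 min, 2 h or 24 h. Lysates in RIPA with protease/phosphatase inhibitors were run on SDS-PAGE and Western blotted. Proteins were normalized to GAPDH and expressed relative to the 10 min DMSO group, which was set at 100%; n = 3 independent experiments.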

Active and inactive are the calls of the source. No cut-off for these calls is given here.

As a reminder, the inhibition is the percentage by which the read-out fell short of the control.

On to `O=Cc1c(-c2nc(NCCN3CCCC3)c3ccccc3n2)[nH]c2ccccc12`, for which the Activity was 33.5% in data set [1]; 0.84% in [2]; 57.9% in [3]; 51.8% in [9]; 42.9% in data set [12]; “tde” in [13]. Besides, the inhibition entry in data set [4] is “Dose-dependent effect”; in data set [5], 60%; in data set [7], 85%; in data set [8], “Dose-dependent effect”. For the same molecule, in [6], the Drug uptake result is recorded as “Active”. Further, the Time in data set [10] was 6 days. Further, in data set [11], the viability at 1 µM is 98%. Also, the result in [14] was Active.

The values above are taken from ChEMBL document CHEMBL3734704, “Synthesis and Biological Evaluation of Novel Bouchardatine Derivatives as Potential Adipogenesis/Lipogenesis Inhibitors for Antiobesity Treatment” (J Med Chem, 2015).
